Shown are actives, neighbours in structure and some others; about 1.7% of the full set was active somewhere.
DNMT1 block – DNMT1 (human) enzyme inhibition; AID 588458; P26358; 360,000 tested, 0.83% active; DNMT1 molecular beacon, Hinp1I cleavage, fluorescence; inhibition (reported as % activation of signal), % at 10 µM; in the data active = inhibition above about 50%
Scp1 inh – blocks human Scp-1 phosphatase activity; Q9GZU7; Recombinant Scp1, phosphopeptide, malachite green phosphate absorbance; inhibition, % at 20 µM; 340,000 tested, 0.88% active; AID 493091;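 active = inhibition above about 50% at 20 µM, limit read from the data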
Target sequence (Q9GZU7 76-261 limits assumed): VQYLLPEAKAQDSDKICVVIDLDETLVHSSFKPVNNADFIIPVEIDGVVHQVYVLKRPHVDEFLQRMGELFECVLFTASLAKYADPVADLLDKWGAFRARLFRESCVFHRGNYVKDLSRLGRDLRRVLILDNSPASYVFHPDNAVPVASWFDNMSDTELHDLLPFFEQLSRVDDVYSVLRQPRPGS
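Material – SCP-1 phosphatase catalytic domain, residues 76-261 · Buffer or medium – Acidic Tris acetate buffer with magnesium and detergent · Also added – Phospho 17-mer peptide substrate · Compound – single 20 µM dose, 1% DMSO · Times – 45 min room-temperature reaction, 5 min colour, 30 min stabiliser · Technique – Phosphate-binding colour reagent, absorbance read at 630 nm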
STEP block – inhibitors of human striatal-enriched phosphatase STEP; 360,000 tested, 0.25% active; P54829; inhibition, % at 20 µM; recombinant STEP, OMFP fluorogenic substrate, fluorescence; AID 588621;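 active = inhibition at 20 µM, scaled per plate between control wells, above about 37%, limit read from the data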
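Also added – OMFP at 25 µM · Test system – STEP tyrosine phosphatase · Technique – FITC-channel fluorescence of OMFP product · Schedule – 20 min at room temperature, dark · Evaluation – control-normalized % inhibition with plate pattern correction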
SUMO1 PPI mod – alters human SUMO1 binding to SIM partners; P63165; SUMO1 binding to a labelled peptide, TR-FRET, 1 h; inhibition, % at 20 µM; 360,000 tested, 0.33% active; AID 602429; in the data active = inhibition above about 37%
Target sequence (P63165 whole entry, looked up): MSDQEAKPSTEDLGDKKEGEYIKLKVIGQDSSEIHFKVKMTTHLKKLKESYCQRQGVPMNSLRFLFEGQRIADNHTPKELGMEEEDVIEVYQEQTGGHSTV
LMPTP block – LMPTP (human) inhibition. AID 651560. recombinant LMPTP-A, OMFP fluorogenic substrate, fluorescence intensity. inhibition, % at 20 µM. 360,000 tested, 0.22% active;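 active = compounds that cut the enzyme signal by at least half of the control window in the single-dose screen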
Target sequence (P24666 whole entry, looked up): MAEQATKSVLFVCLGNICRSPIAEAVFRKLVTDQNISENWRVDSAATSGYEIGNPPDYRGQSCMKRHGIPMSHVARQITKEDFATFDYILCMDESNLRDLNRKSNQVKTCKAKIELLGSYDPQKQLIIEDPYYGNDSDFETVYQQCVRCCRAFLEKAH
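Material: LMPTP-A; amount: 0.625 nM enzyme; doses: single 20 µM dose; times: reaction 50 min, room temperature, dark; technique: fluorescence intensity of OMFP turnover product; benchmarks: no-enzyme and uninhibited controls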
Scp1 confirm – Scp-1 (human) inhibition, single-dose confirmed; shares compounds with Scp1 inh; AID 540281; inhibition, % at 20 µM; recombinant SCP-1 catalytic domain, phosphate release, malachite green absorbance; 2,500 tested, 61% active
Scp-1 MG ctr – interferes with malachite green readout, flagging false Scp-1 hits; Colorimetric interference counterscreen, malachite green absorbance 630 nm; shares compounds with Scp1 inh; apparent inhibition (interference), % at 20 µM; 2,500 tested, under 10 active;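 also: compounds added after enzyme reaction finished so only phosphate colour detection is probed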
Scp-1 Tm shift – Scp-1 (human) binding by thermal shift; shares compounds with Scp1 inh; Recombinant SCP1, Sypro Orange thermal shift Tm; 1,500 tested, 25% active; thermal shift relative to vanadate control, % at 40 µM;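 active = substances whose mean melting-temperature shift, as a percentage of the reference inhibitor's shift, reaches about 5.3%, limit read from the data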
DNMT1 interf DR – beacon fluorescence artifact, dose response counter-screen; 200 tested, under 10 active; AID 602382; IC50, µM; molecular beacon fluorescence, spectral interference counter-screen; shares compounds with DNMT1 block; call rule not given here
DNMT1 inh conf – confirmation of human DNMT1 inhibitors. shares compounds with DNMT1 block. DNMT1 molecular beacon HinP1I cleavage, fluorescence. inhibition, % at 10 µM. 2,300 tested, 8% active. AID 602385;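 active = average inhibition of at least 30% in the single-concentration confirmation test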
Beacon interf – shows spectral interference in the DNMT1 beacon assay; shares compounds with DNMT1 block; DNMT1 molecular beacon spectral interference counterscreen, fluorescence 485/520; 2,300 tested, 1% active; activation (fluorescence interference), % at 10 µM;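 active = activation of at least 30% at 10 µM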;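 also: DNMT1 catalytic domain with a HinP1I cleavage step and a FAM/dabcyl DNA beacon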
Hits are given with their value; 0 = inactive; - = no result shown.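 The calls were made as follows, unless noted: active = inhibition of at least 30% at 20 µM; inactive = the rest.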

SMILES | DNMT1 block | Scp1 inh | STEP block | SUMO1 PPI mod | LMPTP block | Scp1 confirm | Scp-1 MG ctr | Scp-1 Tm shift | DNMT1 inh conf | Beacon interf | others
O=C(COc1cccc([N+](=O)[O-])c1)N/N=C/c1ccco1 | 58.7 | 62.7 | 0 | 0 | 0 | 45.0 | 0 | 0 | 0 | 0
Brc1cccc(OCCCNC2CCCC2)c1 | 0 | 0 | 0 | 0 | 0 | - | - | - | - | -
CCN(CC)CCNc1nc(-c2ccccc2)c2c(c1C#N)CC(C)(C)OC2 | 0 | 0 | 0 | 0 | 0 | - | - | - | - | -
N=C1C(c2nc3ccccc3s2)=C(O)CN1NC(=O)c1c[nH]c2ccccc12 | 65 | 64 | 0 | 0 | 0 | 54 | 0 | 0 | 0 | 0
CC1C=CC(C)C(C(=O)O)C1C(=O)O (stereo not drawn) | 61 | 86 | 0 | 0 | 0 | 55 | 0 | 0 | 0 | 0
N#Cc1ccccc1S(=O)(=O)N1CCN(C(=O)C2COc3ccccc3O2)CC1 (stereo not drawn) | 67 | 74 | 0 | 0 | 0 | 73 | 0 | 0 | 0 | 0
O=C(NNC(=O)C(Cl)Cl)c1cnn(-c2ccccc2)c1C(F)(F)F | 0 | 0 | 0 | 0 | 0 | - | - | - | - | -
COc1cc2c(O)cc(C(=O)O)c(-c3cc(OC)c(OC)c(OC)c3)c2cc1OC | 0 | 0 | 0 | 0 | 0 | - | - | - | - | -
C=CCn1c(SCC(=O)N2CCOCC2)nc2scc(-c3ccco3)c2c1=O | 77 | 73 | 0 | 0 | 0 | 0 | 0 | - | 0 | 0
Cc1nc(-c2ccc(C(=O)Nc3cc(S(N)(=O)=O)ccc3C)cc2)cs1 | 0 | 0 | 0 | 0 | 0 | - | - | - | - | -
O=C(Cc1cccs1)Nc1ccc(S(=O)(=O)N2CCCCC2)cc1 | 57.4 | 89.4 | 0 | 0 | 0 | 64.2 | 0 | 6.6 | 0 | 0
Cc1[nH]c2ccccc2c1N=Nc1ccc(F)cc1 | 0 | 0 | 0 | 0 | 0 | - | - | - | - | -
Cc1ccccc1NC(=O)CN1C(=O)S/C(=C\c2cccn2-c2cccc(C(=O)O)c2)C1=O | 66 | 84 | 0 | 0 | 0 | 74 | 0 | 17 | 0 | 0
O=C1C2CC=C(Cl)CC2C(=O)N1CCN1CCOCC1 (stereo not drawn) | 0 | 0 | 0 | 0 | 0 | - | - | - | - | -
CC(=O)OC[C@@H]1CN(Cc2ccccc2)C[C@H](n2cnc3c(NC4CC4)ncnc32)O1 | 0 | - | 0 | 0 | 0 | - | - | - | - | -
Cn1c(=O)c(C(=O)CN2CCc3ccccc32)c(N)n(Cc2ccccc2)c1=O | 0 | 0 | 0 | 0 | 0 | - | - | - | - | -
Cc1cc(C)cc(OCC(=O)N/N=C/c2ccco2)c1 | 0 | 0 | 0 | 0 | 0 | - | - | - | - | -
CN(CC(=O)Nc1ccc(F)cc1)C(=O)c1cc(-c2ccco2)nc2ccccc12 | 84 | 70 | 0 | 0 | 0 | 62 | 0 | 8.9 | 0 | 0
N=C1/C(=C/c2ccc(Br)o2)C(=O)N=C2SC(CC(=O)N3CCCC3)=NN12 | 66 | 88 | 0 | 57 | 0 | 58 | 0 | 8.1 | 0 | 0
Cc1ccccc1NC(=O)CSc1ccsc1[N+](=O)[O-] | 104 | 72 | 0 | 0 | 0 | 62 | 0 | 14 | 49 | 0 | DNMT1 interf DR=0
COc1ccc(OC)c(-c2csc3nnc(SCC(=O)Nc4ccc(NC(C)=O)cc4)n23)c1 | 0 | 0 | 0 | 0 | 0 | - | - | - | - | -
COc1ccc(S(=O)(=O)N2CCN(C(=O)c3cc4c(s3)CCC4)CC2)cc1 | 99.9 | 84.3 | 0 | 0 | 56.9 | 67.9 | 0 | 0 | 39.9 | 0 | DNMT1 interf DR=0
Cc1ccc(/C=c2\sc3nc(-c4ccccc4Br)nn3c2=O)o1 | 103.9 | 91.9 | 0 | 0 | 0 | 61.4 | 0 | 9.2 | 0 | 0

High-throughput results deposited in PubChem by Sanford-Burnham Center for Chemical Genomics.
